Data taken from article PMC11982377 (Communications Biology, 2025).
Entries after “also recorded” stand apart in the source; their conditions may differ.

Tests used:
sfWDS [1] = target: T1, sfWDS (Spodoptera frugiperda, UniProt A0A2H1VC02); assay: In vitro ubiquitination; assay type: biochemical; conditions: listed as MS67
sfWDS [2] = target: T1, sfWDS; assay: Sf9 cell degradation assay; assay type: cell-based; conditions: Sf9 cells
Outline: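 Sf9 cells in ESF921 medium, split into 1e6-cell aliquots and treated 24 h with test compound or DMSO. For sfWDS, some treatments at 10 μM ± bortezomib 10 μM. Lysed in Tris-SDS, then acetone precipitation, urea reduction/alkylation, Trypsin/LysC digest and MCX cleanup. Stable-isotope peptide standards spiked in; targeted MS. Signal normalised to isotope and total peptide, as % of DMSO. n = 4. Dose-response by 4-parameter fit.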

Sf9 cells = assay: PROTAC cellular permeability and distribution measured by LCMS; assay type: in vitro ADME, Spodoptera frugiperda; conditions: 10 µM, 24 h
WDR5 = conditions: MV4-11 cells ref 34; cited from earlier work

Q: With Cc1ncsc1-c1ccc([C@H](C)NC(=O)[C@@H]2C[C@@H](O)CN2C(=O)[C@@H](NC(=O)CNC(=O)c2ccc(F)c(-c3ccc(N4C[C@@H](C)N(C)[C@@H](C)C4)c(NC(=O)c4c[nH]c(=O)cc4C(F)(F)F)c3)c2)C(C)(C)C)cc1 [Compound 12] as the molecule, how does the “IVQ Y/N (ubiquitination of sfWDS)” value (sfWDS [1]) read?
A: Its value is “polyubiquitination of sfWDS was observed in a dose-dependent manner”.

Q: What about the “degradation of sfWDS in cell” value (sfWDS [2]) of the same molecule?
A: The value was “did not demonstrate in cell degradation”.

Q: And the “degradation of sfWDS in cell” value (sfWDS [2]; listed as MS67)?
A: Its value is “failed to prompt degradation of sfWDS; also recorded: did not show degradation in cells”.

Q: What about the “PROTAC in cells (of total PROTAC recovery, cells vs media)” value (Sf9 cells) of the same molecule?
A: The value was “only detected at very low intracellular levels”.

Q: And the “Dmax, degradation of WDR5” value (WDR5)?
A: Its value is 94%.
